Assay results published in ChEMBL document CHEMBL4257470, “Rational design and characterization of a DNA/HDAC dual-targeting inhibitor containing nitrogen mustard and 2-aminobenzamide moieties” (Medchemcomm, 2018).
Calls of active or inactive are those of the source. No cut-off for these calls is given here.

Assays:
HepG2 = assay: Antiproliferative activity against human HepG2 cells after 72 hrs CCK8 assay; assay type: functional, cell-based; details: HepG2, 72 h
A549 = assay: Antiproliferative activity against human A549 cells after 72 hrs CCK8 assay; assay type: functional, cell-based; details: A549, 72 h
A-375 [1] = assay: Antiproliferative activity against human A375 cells after 72 hrs CCK8 assay; assay type: functional, cell-based; details: A-375, 72 h
A-375 [2] = assay: Induction of apoptosis in human A375 cells assessed as early apoptotic cells at 8 uM after 72 hrs by Alexa Fluor 488 Annexin/propidium iodide staining-based flow cytometric analysis (reference value: 2.07%); assay type: functional
A-375 [3] = assay: Induction of apoptosis in human A375 cells assessed as late apoptotic cells at 2 uM after 72 hrs by Alexa Fluor 488 Annexin/propidium iodide staining-based flow cytometric analysis (reference value: 10.22%); assay type: functional
A-375 [4] = assay: Induction of apoptosis in human A375 cells assessed as viable cells at 2 uM after 72 hrs by Alexa Fluor 488 Annexin/propidium iodide staining-based flow cytometric analysis (reference value: 86.07%); assay type: functional; details: A-375, 72 h, read-out: Activity
[5] = target: T1, Protein deacetylase HDAC6 (Homo sapiens, UniProt Q9UBN7); assay: Inhibition of recombinant human HDAC6 using FLUOR DE LYS SIRT1, deacetylase as substrate after 1 hr by fluorescence assay
T1 sequence (Q9UBN7 whole entry): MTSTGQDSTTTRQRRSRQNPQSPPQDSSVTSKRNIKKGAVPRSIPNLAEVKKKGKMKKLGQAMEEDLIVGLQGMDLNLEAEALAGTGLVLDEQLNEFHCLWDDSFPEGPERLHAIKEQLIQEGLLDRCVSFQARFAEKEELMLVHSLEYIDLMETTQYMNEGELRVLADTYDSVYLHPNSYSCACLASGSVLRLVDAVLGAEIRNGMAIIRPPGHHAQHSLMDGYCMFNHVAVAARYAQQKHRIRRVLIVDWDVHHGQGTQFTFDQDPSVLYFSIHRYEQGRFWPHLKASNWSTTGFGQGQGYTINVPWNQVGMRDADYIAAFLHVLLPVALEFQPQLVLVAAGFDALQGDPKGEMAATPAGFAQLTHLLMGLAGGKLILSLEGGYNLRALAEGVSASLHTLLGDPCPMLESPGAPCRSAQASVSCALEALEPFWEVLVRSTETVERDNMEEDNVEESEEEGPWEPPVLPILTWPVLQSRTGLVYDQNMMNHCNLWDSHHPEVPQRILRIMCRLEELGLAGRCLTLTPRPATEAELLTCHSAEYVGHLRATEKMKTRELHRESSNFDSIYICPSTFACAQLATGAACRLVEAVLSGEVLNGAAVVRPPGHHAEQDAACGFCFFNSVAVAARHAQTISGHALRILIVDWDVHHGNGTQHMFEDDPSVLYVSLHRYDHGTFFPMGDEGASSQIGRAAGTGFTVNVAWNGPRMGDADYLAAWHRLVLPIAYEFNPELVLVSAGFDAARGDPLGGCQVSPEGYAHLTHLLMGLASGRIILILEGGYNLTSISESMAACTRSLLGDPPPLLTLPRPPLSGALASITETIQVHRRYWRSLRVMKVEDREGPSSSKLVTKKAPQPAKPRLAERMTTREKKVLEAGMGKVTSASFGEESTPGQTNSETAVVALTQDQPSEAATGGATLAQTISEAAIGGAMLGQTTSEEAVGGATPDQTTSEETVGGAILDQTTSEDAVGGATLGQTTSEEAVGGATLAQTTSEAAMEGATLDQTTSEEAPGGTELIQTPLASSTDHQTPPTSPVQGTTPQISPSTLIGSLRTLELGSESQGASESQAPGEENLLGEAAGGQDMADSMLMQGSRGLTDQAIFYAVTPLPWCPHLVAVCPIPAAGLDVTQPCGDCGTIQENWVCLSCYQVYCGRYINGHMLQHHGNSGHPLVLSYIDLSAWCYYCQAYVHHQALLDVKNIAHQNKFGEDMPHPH
How it was run: (§1)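 Each isoform kit run with the enzyme preincubated with a concentration series of inhibitor, and substrate added after 5 min equilibration at 37 °C. Reaction ran 1 h at 37 °C, was stopped with developer for 10 min at 25 °C, and fluorescence was read at ex 360/em 460 nm. Activity taken as percent of control; IC50 by regression of dose–inhibition data.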

A-375 [6] = assay: Induction of apoptosis in human A375 cells assessed as late apoptotic cells at 8 uM after 72 hrs by Alexa Fluor 488 Annexin/propidium iodide staining-based flow cytometric analysis (reference value: 10.22%); assay type: functional
A-375 [7] = assay: Induction of apoptosis in human A375 cells assessed as necrotic cells at 16 uM after 72 hrs by Alexa Fluor 488 Annexin/propidium iodide staining-based flow cytometric analysis (reference value: 1.64%); assay type: functional
A-375 [8] = assay: Induction of apoptosis in human A375 cells assessed as early apoptotic cells at 16 uM after 72 hrs by Alexa Fluor 488 Annexin/propidium iodide staining-based flow cytometric analysis (reference value: 2.07%); assay type: functional
[9] = Induction of DNA damage in human A375 cells assessed as phosphorylation of H2AX at Ser139 residues at 16 uM after 48 hrs relative to control; assay type: functional
How it was run: (§2)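 A375 cells seeded 7000 per well, treated next day for 48 h. Whole-cell γH2AX (Ser139) immunoassay read by absorbance, normalised to cell number and expressed as percent of untreated control; mean ± SD, n = 3; t-test.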

A-375 [10] = assay: Induction of apoptosis in human A375 cells assessed as late apoptotic cells at 16 uM after 72 hrs by Alexa Fluor 488 Annexin/propidium iodide staining-based flow cytometric analysis (reference value: 10.22%); assay type: functional
A-375 [11] = assay: Induction of apoptosis in human A375 cells assessed as necrotic cells at 2 uM after 72 hrs by Alexa Fluor 488 Annexin/propidium iodide staining-based flow cytometric analysis (reference value: 1.64%); assay type: functional
NCI-H460 = assay: Antiproliferative activity against human H460 cells after 72 hrs CCK8 assay; assay type: functional, cell-based; details: NCI-H460, 72 h
How it was run: (§3)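 Cells grown in RPMI1640 with 10% FBS, 1% penicillin/streptomycin, 37 °C, 5% CO2; log-phase cells seeded 3000–4000 per well, dosed after 12 h with a concentration series or solvent control for 72 h. CCK-8 added for 1 h, absorbance at 450 nm; IC50 from percent growth versus untreated control; mean of three experiments.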

NCI-H1299 = assay: Antiproliferative activity against human H1299 cells after 72 hrs CCK8 assay; assay type: functional, cell-based; details: NCI-H1299, 72 h
Histone deacetylase 1 = Histone deacetylase 1 (Homo sapiens, UniProt Q13547); assay: Inhibition of recombinant human HDAC1 using FLUOR DE LYS SIRT1 deacetylase substrate after 1 hr by fluorescence assay; how it was run: as §1
[12] = target: Histone deacetylase (Homo sapiens) (UniProt Q13547+O15379+Q9UBN7+Q92769+Q9UQL6+Q8WUI4+Q9BY41+Q96DB2+P56524+Q9UKV0+Q969S8); assay: Inhibition of HDAC in human HeLa cell nuclear extracts at 0.1 to 10000 uM using FLUOR DE LYS-Green as substrate after 1 hr by fluorescence assay; assay type: protein assay
How it was run: (§4)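 Enzyme preincubated with a concentration series of inhibitor; Fluor de Lys-Green substrate equilibrated at 37 °C for 5 min, then added to start the reaction. Incubated 1 h at 37 °C, stopped with developer for 10 min at 25 °C, fluorescence read at ex 360/em 460 nm. Activity taken as percent of control; IC50 by regression of dose–inhibition data.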

[13] = target: Histone deacetylase 3/NCoR1 (Homo sapiens, UniProt O15379); assay: Inhibition of recombinant human HDAC3/NCOR1 using FLUOR DE LYS SIRT1 deacetylase substrate after 1 hr by fluorescence assay; assay type: protein-complex assay; how it was run: as §1
A-375 [14] = assay: Anticlonogenic activity against human A375 cells after 7 days by crystal violet staining based assay; assay type: functional, cell-based
How it was run: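 A375 cells seeded at 3000 per well, treated after 24 h with compound or DMSO; after 7 days colonies fixed in 3.7% formaldehyde and stained with 0.1% crystal violet.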

A-375 [15] = assay: Induction of apoptosis in human A375 cells assessed as viable cells at 8 uM after 72 hrs by Alexa Fluor 488 Annexin/propidium iodide staining-based flow cytometric analysis (reference value: 86.07%); assay type: functional; details: A-375, 72 h, read-out: Activity
A-375 [16] = assay: Induction of apoptosis in human A375 cells assessed as necrotic cells at 8 uM after 72 hrs by Alexa Fluor 488 Annexin/propidium iodide staining-based flow cytometric analysis (reference value: 1.64%); assay type: functional
Histone deacetylase 8 = target: T2, Histone deacetylase 8 (Homo sapiens, UniProt Q9BY41); assay: Inhibition of recombinant human HDAC8 using FLUOR DE LYS as substrate after 1 hr by fluorescence assay; how it was run: as §1
T2 sequence (Q9BY41 whole entry): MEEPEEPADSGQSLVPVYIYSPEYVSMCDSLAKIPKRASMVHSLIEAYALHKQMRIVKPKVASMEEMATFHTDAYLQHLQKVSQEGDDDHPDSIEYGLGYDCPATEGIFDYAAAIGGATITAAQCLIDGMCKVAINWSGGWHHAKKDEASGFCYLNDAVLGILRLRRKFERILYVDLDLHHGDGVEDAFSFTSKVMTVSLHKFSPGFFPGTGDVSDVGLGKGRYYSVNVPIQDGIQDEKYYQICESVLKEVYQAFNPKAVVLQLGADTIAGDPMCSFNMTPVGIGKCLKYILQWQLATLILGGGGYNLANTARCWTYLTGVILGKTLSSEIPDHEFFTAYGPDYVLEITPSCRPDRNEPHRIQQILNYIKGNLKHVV

A-375 [17] = assay: Induction of apoptosis in human A375 cells assessed as viable cells at 16 uM after 72 hrs by Alexa Fluor 488 Annexin/propidium iodide staining-based flow cytometric analysis (reference value: 86.07%); assay type: functional; details: A-375, 72 h, read-out: Activity
SMMC-7721 = assay: Antiproliferative activity against human SMMC7721 cells after 72 hrs CCK8 assay; assay type: functional, cell-based; details: SMMC-7721, 72 h; how it was run: as §3
Histone deacetylase 2 = Histone deacetylase 2 (Homo sapiens, UniProt Q92769); assay: Inhibition of recombinant human HDAC2 using FLUOR DE LYS-Green as substrate after 1 hr by fluorescence assay; how it was run: as §4
A-375 [18] = assay: Induction of apoptosis in human A375 cells assessed as early apoptotic cells at 2 uM after 72 hrs by Alexa Fluor 488 Annexin/propidium iodide staining-based flow cytometric analysis (reference value: 2.07%); assay type: functional
A-375 [19] = assay: Cell cycle arrest in human A375 cells assessed as accumulation at G2/M phase at 8 uM after 72 hrs by propidium iodide/RNase staining based flow cytometric analysis relative to control; assay type: functional
How it was run: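 A375 cells (1.6 × 10^5 per well) plated 12 h, then treated with compound or DMSO for 72 h. Cells fixed overnight in 70% ethanol in phosphate buffer at –20 °C, stained 30 min at room temperature with RNase:PI (1:9). DNA content read by flow cytometry.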

[20] = Induction of DNA damage in human A375 cells assessed as phosphorylation of H2AX at Ser139 residues at 8 uM after 48 hrs relative to control; assay type: functional; how it was run: as §2
A-375 [21] = assay: Induction of apoptosis in human A375 cells after 72 hrs by Alexa Fluor 488 Annexin/propidium iodide staining-based flow cytometric analysis; assay type: functional, cell-based

Histone deacetylase 3/NCoR1, sequence (O15379 whole entry): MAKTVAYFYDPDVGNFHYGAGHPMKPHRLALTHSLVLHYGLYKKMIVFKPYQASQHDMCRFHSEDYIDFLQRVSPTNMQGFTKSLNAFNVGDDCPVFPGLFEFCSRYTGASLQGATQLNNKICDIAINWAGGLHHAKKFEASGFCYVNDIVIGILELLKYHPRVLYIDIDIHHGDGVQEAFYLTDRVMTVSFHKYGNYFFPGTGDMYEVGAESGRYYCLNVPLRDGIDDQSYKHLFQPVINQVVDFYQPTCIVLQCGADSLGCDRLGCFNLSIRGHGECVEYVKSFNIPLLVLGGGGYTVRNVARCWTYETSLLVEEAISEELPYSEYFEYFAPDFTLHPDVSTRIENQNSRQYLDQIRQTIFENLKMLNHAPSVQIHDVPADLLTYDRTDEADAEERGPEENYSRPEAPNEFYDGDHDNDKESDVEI
Histone deacetylase 3/NCoR1, sequence (O75376 whole entry, further chain): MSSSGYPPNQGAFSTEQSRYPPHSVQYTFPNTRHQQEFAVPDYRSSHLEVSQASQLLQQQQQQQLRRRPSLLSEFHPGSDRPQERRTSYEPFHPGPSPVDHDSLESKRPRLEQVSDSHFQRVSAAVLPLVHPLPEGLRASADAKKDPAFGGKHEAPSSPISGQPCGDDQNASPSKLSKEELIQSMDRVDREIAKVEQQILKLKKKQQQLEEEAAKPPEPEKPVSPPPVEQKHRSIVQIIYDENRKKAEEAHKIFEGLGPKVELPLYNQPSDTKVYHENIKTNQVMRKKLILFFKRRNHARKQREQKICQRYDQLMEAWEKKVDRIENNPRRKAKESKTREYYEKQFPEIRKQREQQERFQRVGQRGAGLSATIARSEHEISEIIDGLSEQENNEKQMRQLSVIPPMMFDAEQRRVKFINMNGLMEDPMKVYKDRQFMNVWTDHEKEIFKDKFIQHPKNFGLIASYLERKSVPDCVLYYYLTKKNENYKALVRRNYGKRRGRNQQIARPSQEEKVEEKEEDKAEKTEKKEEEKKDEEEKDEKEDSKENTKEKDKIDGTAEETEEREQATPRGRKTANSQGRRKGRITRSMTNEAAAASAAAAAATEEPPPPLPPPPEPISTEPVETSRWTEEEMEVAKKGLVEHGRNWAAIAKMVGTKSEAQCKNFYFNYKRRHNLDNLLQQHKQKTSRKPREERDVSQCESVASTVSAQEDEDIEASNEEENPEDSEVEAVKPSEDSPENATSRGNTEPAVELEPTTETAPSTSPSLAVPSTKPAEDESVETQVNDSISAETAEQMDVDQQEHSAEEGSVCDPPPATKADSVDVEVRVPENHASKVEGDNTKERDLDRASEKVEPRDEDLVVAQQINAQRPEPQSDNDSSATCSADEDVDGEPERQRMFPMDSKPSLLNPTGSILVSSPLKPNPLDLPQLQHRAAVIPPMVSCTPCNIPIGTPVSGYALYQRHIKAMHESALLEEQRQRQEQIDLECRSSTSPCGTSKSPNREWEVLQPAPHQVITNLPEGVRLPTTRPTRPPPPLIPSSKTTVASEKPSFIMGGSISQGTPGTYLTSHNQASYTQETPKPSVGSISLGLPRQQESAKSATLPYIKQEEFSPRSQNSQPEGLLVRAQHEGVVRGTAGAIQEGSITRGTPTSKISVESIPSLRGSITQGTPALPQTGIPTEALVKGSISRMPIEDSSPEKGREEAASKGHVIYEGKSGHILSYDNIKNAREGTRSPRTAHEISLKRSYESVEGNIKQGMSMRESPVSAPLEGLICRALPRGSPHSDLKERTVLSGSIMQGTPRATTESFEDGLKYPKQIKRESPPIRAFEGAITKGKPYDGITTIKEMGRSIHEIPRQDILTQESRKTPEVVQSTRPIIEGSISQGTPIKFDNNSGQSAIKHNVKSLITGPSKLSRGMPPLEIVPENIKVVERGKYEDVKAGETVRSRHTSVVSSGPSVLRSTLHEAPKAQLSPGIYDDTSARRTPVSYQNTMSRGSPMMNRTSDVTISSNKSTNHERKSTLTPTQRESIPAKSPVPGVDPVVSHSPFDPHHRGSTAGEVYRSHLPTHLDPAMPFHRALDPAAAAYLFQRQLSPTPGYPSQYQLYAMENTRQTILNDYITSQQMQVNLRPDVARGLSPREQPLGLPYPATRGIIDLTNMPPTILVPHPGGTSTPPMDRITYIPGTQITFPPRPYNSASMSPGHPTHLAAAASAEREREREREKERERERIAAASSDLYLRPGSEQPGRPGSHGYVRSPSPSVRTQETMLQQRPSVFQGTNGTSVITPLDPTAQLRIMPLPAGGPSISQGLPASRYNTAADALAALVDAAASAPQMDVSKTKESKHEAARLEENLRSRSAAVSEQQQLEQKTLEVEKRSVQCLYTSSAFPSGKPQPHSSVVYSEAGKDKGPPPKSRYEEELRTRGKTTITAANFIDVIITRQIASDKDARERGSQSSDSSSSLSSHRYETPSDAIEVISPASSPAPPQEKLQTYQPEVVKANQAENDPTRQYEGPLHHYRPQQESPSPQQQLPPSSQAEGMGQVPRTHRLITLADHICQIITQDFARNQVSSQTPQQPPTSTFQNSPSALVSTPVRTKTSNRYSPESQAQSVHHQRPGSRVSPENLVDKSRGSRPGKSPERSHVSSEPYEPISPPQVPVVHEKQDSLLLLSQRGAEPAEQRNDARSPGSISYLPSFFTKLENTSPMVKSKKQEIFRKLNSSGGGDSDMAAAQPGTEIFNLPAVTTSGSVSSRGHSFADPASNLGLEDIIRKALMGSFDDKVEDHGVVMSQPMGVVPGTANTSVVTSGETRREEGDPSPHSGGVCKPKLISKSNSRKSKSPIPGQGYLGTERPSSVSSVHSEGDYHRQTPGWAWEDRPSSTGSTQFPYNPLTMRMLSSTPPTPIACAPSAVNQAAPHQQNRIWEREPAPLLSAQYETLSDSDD
Histone deacetylase 1, sequence (Q13547 whole entry): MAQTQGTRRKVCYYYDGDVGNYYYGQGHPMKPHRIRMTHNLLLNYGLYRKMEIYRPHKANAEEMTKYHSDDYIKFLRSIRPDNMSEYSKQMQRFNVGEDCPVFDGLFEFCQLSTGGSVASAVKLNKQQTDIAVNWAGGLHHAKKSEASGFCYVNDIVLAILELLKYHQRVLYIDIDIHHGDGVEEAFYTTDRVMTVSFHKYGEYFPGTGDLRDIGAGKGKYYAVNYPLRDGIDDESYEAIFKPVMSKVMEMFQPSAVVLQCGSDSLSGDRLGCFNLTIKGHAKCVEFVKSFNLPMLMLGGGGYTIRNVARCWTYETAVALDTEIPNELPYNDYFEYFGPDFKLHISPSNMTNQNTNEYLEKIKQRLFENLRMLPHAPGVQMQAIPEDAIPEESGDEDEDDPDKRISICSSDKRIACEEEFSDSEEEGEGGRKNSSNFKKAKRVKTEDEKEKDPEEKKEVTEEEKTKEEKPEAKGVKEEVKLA
Histone deacetylase 2, sequence (Q92769 whole entry): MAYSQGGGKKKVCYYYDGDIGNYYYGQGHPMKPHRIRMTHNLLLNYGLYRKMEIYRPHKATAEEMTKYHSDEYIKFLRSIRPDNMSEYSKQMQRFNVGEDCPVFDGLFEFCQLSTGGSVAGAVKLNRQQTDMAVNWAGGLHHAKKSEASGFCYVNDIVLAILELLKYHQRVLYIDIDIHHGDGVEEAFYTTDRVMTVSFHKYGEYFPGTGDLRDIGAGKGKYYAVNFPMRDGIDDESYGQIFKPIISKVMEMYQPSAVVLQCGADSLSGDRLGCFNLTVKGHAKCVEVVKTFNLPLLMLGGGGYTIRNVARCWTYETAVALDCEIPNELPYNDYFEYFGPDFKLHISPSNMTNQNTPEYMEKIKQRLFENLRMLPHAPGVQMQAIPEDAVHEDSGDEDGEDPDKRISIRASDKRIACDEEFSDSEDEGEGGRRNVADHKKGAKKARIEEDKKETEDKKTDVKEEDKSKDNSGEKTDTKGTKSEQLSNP

| SMILES | Activity (A-375 [2]) | Activity (A-375 [3]) | viability at 2 µM (A-375 [4]) | Activity (A-375 [6]) | Activity (A-375 [7]) | Activity (A-375 [8]) | Activity [9] | Activity (A-375 [10]) | Activity (A-375 [11]) | IC50 (NCI-H460) | IC50 (NCI-H1299) | viability at 8 µM (A-375 [15]) | Activity (A-375 [16]) | viability at 16 µM (A-375 [17]) | IC50 (SMMC-7721) | Activity (A-375 [18]) | Activity (A-375 [19]) | Activity [20] | also measured |
| --- | --- | --- | --- | --- | --- | --- | --- | --- | --- | --- | --- | --- | --- | --- | --- | --- | --- | --- | --- |
| Nc1ccccc1NC(=O)CCCc1ccc(N(CCCl)CCCl)cc1 | 7.39% | 11.63% | 79.8% | 42.54% | 3.78% | 12.31% | 213.3% | 48.69% | 2.77% | 3.1 µM | 5.5 µM | 38% | 12.05% | 35.2% | 4 µM | 5.76% | 79.2% | 159% | IC50 (HepG2): 14.2 µM; IC50 (A549): 6.2 µM; IC50 (A-375 [1]): 6.1 µM; IC50 [5]: > 160 µM; IC50 (Histone deacetylase 1): > 160 µM; inhibition [12]: Active; IC50 [13]: 9.52 µM; Activity (A-375 [14]): Dose-dependent effect; IC50 (Histone deacetylase 8): 75.2 µM; IC50 (Histone deacetylase 2): 32.9 µM; Activity (A-375 [21]): Dose-dependent effect |
| O=C(O)CCCc1ccc(N(CCCl)CCCl)cc1 [CHLORAMBUCIL] | 2.11% | 6.95% | 90.1% | 8.41% | 6.44% | 4.21% | 128.6% | 18.21% | 1.36% | 28.9 µM | 116 µM | 87.1% | 2.34% | 71.1% | 163 µM | 1.62% | 47.6% | 128.9% | – |
| CC(=O)Nc1ccc(C(=O)Nc2ccccc2N)cc1 [TACEDINALINE] | 19.04% | 11.03% | 78.4% | 9.09% | 1.01% | 36.31% | 118.8% | 26.71% | 1.04% | 9.7 µM | – | 70.4% | 0.71% | 36% | 16.9 µM | 9.54% | 10.8% | 104.5% | – |
